A short description of data set [1]: folding enthalpy; higher = less favourable; fluorescence melt of hairpins on a sequencing array, two-state fit. The settings on record: sodium 0.088 M. The method in brief:
(§1)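 Cy3 signals were normalised both to pre-quench Cy3 and to control constructs. They came from library hairpins carrying annealed Cy3 and quencher oligos on a sequenced MiSeq flow cell, imaged in 50 mM Na-HEPES pH 8.0, 25 mM NaCl, in 2.5 °C steps up to 60 °C. Bootstrapped two-state fits gave melting temperature and folding enthalpy, and four replicates were combined by inverse variance. Fitted temperatures were then raised by 9.35 °C to match UV melts.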

Data set [2] is described as follows: melting temperature; fluorescence melt of hairpins on a sequencing array, two-state fit, raised by 9.35 °C to match UV melts. The following applies: sodium 0.088 M. The method in brief: as §1

On to GATCTAATGATAGATC ((((((....)))))), for which the folding enthalpy in data set [1] was -20.4 kcal/mol. Further, the Tm in data set [2] came out at 36.2 °C.
Take GCATCGCGAAAGCCAGGC ((.(.((....)).).)): the folding enthalpy in data set [1] was -10.4 kcal/mol. Besides, the Tm in data set [2] came to 37.2 °C.
Take GTGTTAGGAAACTAGCAC (((.(((....))).))): in data set [1], the folding enthalpy was -31.2 kcal/mol. Also, the Tm in data set [2] came out at 42.9 °C.
On to GGCTGTGGAAACACGGCC (((.(((....))).))), for which the folding enthalpy in data set [1] is -46.6 kcal/mol. For the same sequence, the Tm in data set [2] was 60.8 °C.
As for GCTGGAGGAAACTTCAGC ((((.((....)).)))), in data set [1], the folding enthalpy was -40.8 kcal/mol. The Tm in data set [2] turned out to be 50 °C.
GATCATCATATGATC ((((((...)))))): in data set [1], the folding enthalpy was -35.5 kcal/mol. Besides, the Tm in data set [2] turned out to be 47.2 °C.
On the same counts, the results for GCATACCCGAAAGGGTGC (((..(((....)))))) are -12.1 kcal/mol and 49.7 °C.
In the case of GCATACCGAAAGGTTGC (((.(((....)))))), the folding enthalpy in data set [1] is -32.3 kcal/mol. The Tm in data set [2] worked out at 54 °C.
With GATCTGTCGGCAGATC ((((((....)))))), the folding enthalpy in data set [1] was -45.6 kcal/mol. For the same sequence, the Tm in data set [2] was determined as 51.1 °C.
On the same counts, the results for GATCGTCAGTACGATC ((((((....)))))) are -42.8 kcal/mol and 53.7 °C.
As to GCTTGAGGAAACTTAAGC ((((.((....)).)))), the folding enthalpy in data set [1] is -26.4 kcal/mol. Further, the Tm in data set [2] worked out at 39.7 °C.
On the same counts, the results for GAGTTTGGAAACAGACTC ((((.((....)).)))) are -28.3 kcal/mol and 41.1 °C.
Regarding CGCGGACAGTCCGCG ((((((...)))))), the folding enthalpy in data set [1] was -32.6 kcal/mol. In data set [2], the Tm was determined as 65.6 °C.
With GATCCCAGAGGGGATC ((((((....)))))), the folding enthalpy in data set [1] is -32.2 kcal/mol. The Tm in data set [2] was 60.9 °C.
On the same counts, the results for GCTATACCGAAAGGTAGC (((..(((....)))))) are -17 kcal/mol and 40 °C.
For GCGAGCGTTCGC ((((....)))), in that order: -14.2 kcal/mol and 49 °C.
As to GGGGAGGGAAACTTCCCC (((((.(....).))))), the folding enthalpy in data set [1] was -33 kcal/mol. Further, the Tm in data set [2] amounted to 50.9 °C.
On the same counts, the results for GTGCTCGAAAGAGAGCAC ((((((....)))..))) are -34.2 kcal/mol and 58.2 °C.
With GATCGGCTGCCGATC ((((((...)))))), the folding enthalpy in data set [1] is -55.3 kcal/mol. Further, the Tm in data set [2] stood at 57.2 °C.
On the same counts, the results for GATCGAAATGTCGATC ((((((....)))))) are -36.8 kcal/mol and 48.7 °C.
On the same counts, the results for GGGCCTGCGAAAGCACCC (((..(((....)))))) are -9.63 kcal/mol and 50.5 °C.
Turning to GTCGGCGAAAGCCCGGAC ((((((....)))..))), the folding enthalpy in data set [1] was -14.2 kcal/mol. In addition, in data set [2], the Tm came to 42.4 °C.
Turning to GATCACGCACGTGATC ((((((....)))))), the folding enthalpy in data set [1] is -40.5 kcal/mol. Besides, in data set [2], the Tm came to 68.9 °C.
On the same counts, the results for TATCGGAAACGATA (((((....))))) are -17.8 kcal/mol and 43 °C.
Regarding GATCCATCGTTGGATC ((((((....)))))), in data set [1], the folding enthalpy was -43.1 kcal/mol. The Tm in data set [2] amounted to 51.7 °C.
On the same counts, the results for GGGTAGGGAAACCTGTCC ((..(((....)))..)) are -17.2 kcal/mol and 32.3 °C.
Regarding GATCTCCCATGAGATC ((((((....)))))), in data set [1], the folding enthalpy was -34.4 kcal/mol. In data set [2], the Tm came to 51.6 °C.
For TTCTCGAAAGAGAA (((((....))))), in that order: -15.2 kcal/mol and 49.1 °C.
Regarding GATCACTTTGTGATC ((((((...)))))), the folding enthalpy in data set [1] is -34.2 kcal/mol. The Tm in data set [2] amounted to 63.1 °C.
For GCGTTAAGACGC ((((....)))), in that order: -22.4 kcal/mol and 54 °C.
For the sequence GTAAGGCCGAAAGGCTAC (((..(((....)))))), in data set [1], the folding enthalpy was -9.55 kcal/mol. In addition, in data set [2], the Tm was 33.8 °C.
For GATCTCAAACGAGATC ((((((....)))))), in that order: -41.4 kcal/mol and 50.2 °C.
Turning to GGCAGCGAAAGCTGGGCC ((((((....)))..))), the folding enthalpy in data set [1] was -13.1 kcal/mol. Also, the Tm in data set [2] worked out at 52 °C.
On the same counts, the results for GATCCCTAATGGGATC ((((((....)))))) are -38.3 kcal/mol and 57.6 °C.
On the same counts, the results for GTCCACGAAAGTGGTGAC ((((((....)))..))) are -9.78 kcal/mol and 38.2 °C.
Take GCCTCGCGAAAGCGGAGC ((..(((....)))..)): in data set [1], the folding enthalpy is -13.7 kcal/mol. Further, in data set [2], the Tm was found to be 50.9 °C.
For GCGGCAGGAAACCGCCGC (((((.(....).))))), in data set [1], the folding enthalpy was -30.6 kcal/mol. Also, in data set [2], the Tm was found to be 69.3 °C.
For CACGTGAAAACGTG (((((....))))), in that order: -24.9 kcal/mol and 58.6 °C.
On the same counts, the results for GTAGGCGAAAGCCGTAC ((((((....))).))) are -13 kcal/mol and 57.3 °C.
For CGTAACGGAAACGTACG (((.(((....)))))), in that order: -31 kcal/mol and 44.3 °C.
Regarding GAGCCCGGAAACGAGCCC (.((.((....)).)).), the folding enthalpy in data set [1] is -14 kcal/mol. Moreover, the Tm in data set [2] turned out to be 29.1 °C.
As for GACCAAGGAAACTTGGCC (.(((((....))))).), in data set [1], the folding enthalpy is -16.6 kcal/mol. Besides, the Tm in data set [2] was determined as 41.7 °C.
On the same counts, the results for GCCTACGAAAGTAAGGC ((((((....))).))) are -31.3 kcal/mol and 56.9 °C.
For GTAGTCGGAAACAACTAC (((((.(....).))))), in that order: -24.5 kcal/mol and 33.6 °C.
On the same counts, the results for GATCTCCGAAAGGAAATC (((.(((....))).))) are -25.1 kcal/mol and 34.2 °C.
In the case of GATCACGTTTGTGATC ((((((....)))))), the folding enthalpy in data set [1] is -40.4 kcal/mol. The Tm in data set [2] came to 58.5 °C.
On the same counts, the results for GCTCCGCGAAAGCGACGC ((..(((....)))..)) are -18.4 kcal/mol and 42.6 °C.
On the same counts, the results for GACCTGGGAAACCGGGTC ((((.((....)).)))) are -44.8 kcal/mol and 57.1 °C.
In the case of CCAACGAAAGTTGG (((((....))))), the folding enthalpy in data set [1] is -25.4 kcal/mol. The Tm in data set [2] was 58 °C.
Turning to GATCGACCGATCGATC ((((((....)))))), in data set [1], the folding enthalpy is -25.4 kcal/mol. Moreover, the Tm in data set [2] is 51.6 °C.
In the case of GCCCGCCGAAAGGCGGC (((.(((....)))))), the folding enthalpy in data set [1] was -7.03 kcal/mol. In addition, in data set [2], the Tm was 66.6 °C.
On the same counts, the results for GTTGCCGAAAGGCACAAC ((((((....)))..))) are -8.02 kcal/mol and 35.7 °C.
On the same counts, the results for GCCAGGCGAAAGCAGGGC (((..((....))..))) are -32.1 kcal/mol and 64 °C.
On the same counts, the results for GCAATGGAAACATTGC ((((((....)))))) are -42.1 kcal/mol and 58.1 °C.
Take GCCCAGCGAAAGCGTGGC (((..((....))..))): the folding enthalpy in data set [1] was -23 kcal/mol. Besides, the Tm in data set [2] stood at 62.4 °C.
On the same counts, the results for GATCGGACACCCGATC ((((((....)))))) are -41.5 kcal/mol and 54.7 °C.
On the same counts, the results for GATCCAGGTATGGATC ((((((....)))))) are -35.1 kcal/mol and 58 °C.
With GTGGTCGAAAGACTACAC ((((((....)))..))), the folding enthalpy in data set [1] is -15.7 kcal/mol. Further, the Tm in data set [2] was 48.2 °C.
For GATCGGCTCCCGATC ((((((...)))))), in that order: -38.4 kcal/mol and 57.8 °C.
As for GTGTTCGAAAGAATGCAC ((((((....)))..))), the folding enthalpy in data set [1] is -19.1 kcal/mol. In data set [2], the Tm worked out at 33.5 °C.
On the same counts, the results for GGATAGGGAAACTTATCC (((((.(....).))))) are -30.3 kcal/mol and 35.7 °C.
Take GGAAACGAAAGTTTGTCC ((((((....)))..))): in data set [1], the folding enthalpy was -18.8 kcal/mol. Further, in data set [2], the Tm came out at 27.4 °C.
Turning to GCACCGCGAAAGCTATGC (((..((....))..))), the folding enthalpy in data set [1] was -12.8 kcal/mol. The Tm in data set [2] was found to be 31.1 °C.
For GATCTACTTATAGATC ((((((....)))))), in that order: -29.4 kcal/mol and 43 °C.
As to GATCTCACTTGAGATC ((((((....)))))), in data set [1], the folding enthalpy is -39 kcal/mol. For the same sequence, the Tm in data set [2] is 54.1 °C.
On the same counts, the results for GTCGTCGAAAGACACGAC ((((((....)))..))) are -16.7 kcal/mol and 48.1 °C.
As to GATCTATGTCTAGATC ((((((....)))))), the folding enthalpy in data set [1] is -26.6 kcal/mol. Besides, the Tm in data set [2] stood at 38.5 °C.
For GATCGTTGGGACGATC ((((((....)))))), in that order: -36.7 kcal/mol and 59 °C.
Consider GCTAAGGGAAACCTTAGC (((((((....))))))), for which the folding enthalpy in data set [1] was -40.7 kcal/mol. The Tm in data set [2] is 59.8 °C.
On to GCTAAGCGAAAGCTAGGC ((..(((....)))..)), for which the folding enthalpy in data set [1] is -17.6 kcal/mol. Besides, the Tm in data set [2] was 47.4 °C.
On the same counts, the results for GACGGCGAAAGCCTAGTC ((((((....)))..))) are -16.7 kcal/mol and 47.4 °C.
In the case of GCTGCGCGAAAGCTGAGC (((..((....))..))), the folding enthalpy in data set [1] is -13.2 kcal/mol. Also, the Tm in data set [2] was 43.8 °C.
On the same counts, the results for GGACAGCCGAAAGGCTCC (((..(((....)))))) are -7.98 kcal/mol and 31.2 °C.
For the sequence GACTTAGAAATAAGTC ((((((....)))))), the folding enthalpy in data set [1] is -30 kcal/mol. Further, the Tm in data set [2] amounted to 43.8 °C.
Consider GGACATGCGAAAGCATCC (((..(((....)))))), for which the folding enthalpy in data set [1] was -10.8 kcal/mol. Moreover, the Tm in data set [2] stood at 28.6 °C.

For the origin of these results see the array DNA melting data of Ke et al. (doi:10.1101/2024.01.08.574731).
